Fewer inactive variants are shown than the library holds.
B1: tRNA (parent)
chain: GUUCCGUUGGCGUAAUGGUAACGCGUCUCCCUCCUAAGGAGAAGACUGCGGGUUCGAGUCCCGUACGGAACG

Variants of: B1
Assay: yeast fitness relative to wild type (ratio to wild type); higher = fitter; tRNA-Arg(CCU), competitive growth, 37 C, YPD
Procedure, shortened: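 Variants of the tRNA-Arg(CCU) gene were chemically synthesised with a 3% per-site mutation rate across 69 sites and placed at the native genomic locus in Saccharomyces cerevisiae. Six parallel replicates of the pooled strains were competed in YPD at 37°C for 24 hours, and gene amplicons from the start and end populations were read by 100-nucleotide paired-end sequencing. Darwinian fitness relative to wild type was derived from changes in genotype frequencies. Genotypes required ≥ 100 starting reads, and estimates < 0.5 were set to 0.5.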

Point of comparison: C31A A45U A70U, yeast fitness 0.789. Against it:
- C30U A42C G48C A65C — lower, ≤ 0.5
- C30G U35A A65C — lower, ≤ 0.5
- C30U C46U A57U — lower, 0.515
- C30U A42G A43U U54A — lower, ≤ 0.5
- C30U A57C G63C — lower, ≤ 0.5
- C31A A37U C49A — lower, 0.745
- C30U C34A A36G C60U A70U — lower, ≤ 0.5
- C31G G51C A70G — lower, ≤ 0.5
- C31G G51C A70U — lower, 0.561
- C30U G38C A65G — lower, 0.53
- C30U C46U G50A A69G — lower, 0.605
- C30U C31U A37G A43G — lower, ≤ 0.5
- C31A C33U G41C U47C G67C — lower, ≤ 0.5
- C30U A40C C49G — lower, ≤ 0.5
- C31G A42U A43C — higher, 1.15
- C30U G44A G56A — lower, ≤ 0.5
- C31G G44C G67C — lower, ≤ 0.5
- C31A C33U C55G — lower, ≤ 0.5
- C31G C33U U53C U54G C55A — lower, ≤ 0.5
- C31G C34G A57C — lower, 0.685
- C30U U32A A36U A37U C62U A69U — lower, ≤ 0.5
- C30U U35A G63C A65C — lower, ≤ 0.5
- C30U U35A G63C A65U — lower, ≤ 0.5
- C30U A45G G48C G58C U59A — lower, 0.548
- C30U A57U — higher, 0.863
- C30G U47G A65G — lower, ≤ 0.5
- C31A G56A A65G C66A G68C — lower, 0.562
- C30U G58A C61G G68C A70U — lower, ≤ 0.5
- C31G C46U A65U — the same, 0.789
- C30U C49G C61U — lower, 0.547
- C31A G48A C66U — lower, 0.646
- C31G C33U C61U — lower, ≤ 0.5
- C31A C66G — lower, 0.615
- C31G G44C A69C A70C — lower, 0.528
- C31G G41A G52C C60U C62G — lower, 0.53
- C31A C34U C61G — lower, 0.609
- C30U G44A A65C — lower, 0.553
- C30U G68C — higher, 0.813
- C30U U47A C66A — lower, ≤ 0.5
- C30U C31G A37U G48C — lower, ≤ 0.5
- C30U G51C C61A — lower, 0.635
- C31G G44C — higher, 0.931
- C31G A36C G50A C62U G68A A69C — lower, ≤ 0.5
- C31G G58C C62U — higher, 0.838
- C31G A40G — lower, 0.719
- C31G A36U G48A A57C — lower, ≤ 0.5
- C30U A43U U64C — lower, 0.707
- C31A A42G A43U G56C — lower, ≤ 0.5
- C30U G48A — higher, 0.861
- C30U C31U A57G — lower, 0.75
- C30U A43C G67U — lower, 0.571
- C31G G41A A43C G51C — lower, 0.562
- C30U C66U A69U — lower, 0.602
- C30U A40G C49U — lower, 0.632
- C31G A45G U47A — higher, 0.893
- C31A A43G A70U — lower, 0.708
- C30U G39A C62U G68C — lower, 0.571
- C31A C33G — lower, 0.569
- C30U G44C — lower, 0.662
- C31G A40U C60G G67A — lower, ≤ 0.5
- C31A A43G A65G — lower, 0.702
- C30U C31A A40U G56A — lower, ≤ 0.5
- C31G C33G G67A — lower, ≤ 0.5
- C30U C55A C62U — lower, ≤ 0.5
- C31A C33U G41A C62A — lower, ≤ 0.5
- C31G C33G — lower, 0.565
- C31G C33U — lower, 0.673
- C31G C34A C55U U59C — lower, ≤ 0.5
- C31A A40U C46A A70C — lower, 0.626
- C31A G39A U47A G68C — lower, ≤ 0.5
- C31G A36U G39A C62U — lower, ≤ 0.5
- C31A G38C G44A A65G — lower, 0.534
- C30G U32G C46G C66U — lower, ≤ 0.5
- C30U A37C C49U C66U — lower, ≤ 0.5
- C31G G51A G68C — lower, 0.545
- C31A A36U U53A — lower, ≤ 0.5
- C30U U35A C62A — lower, ≤ 0.5
- C31A A65C G67A — lower, ≤ 0.5
- C31G G41A A65C — lower, ≤ 0.5
- C31A A45C C62U G63A U64G — lower, ≤ 0.5
- C31G C34U — lower, 0.626
- C30U C60A — lower, 0.593
- C30U C60G — lower, 0.661
- C30U C60U — lower, 0.734
- C30U C31G G39C C55A C62U A70U — lower, ≤ 0.5
- C31A A43U G68U — lower, 0.72
- C30U A43U — higher, 1.03
- C30U A43C — higher, 1.04
- C30U A45U A57C — lower, 0.566
- C30U G48C G68C — lower, 0.636
- C31G C66G — lower, 0.587
- C30U A45U — higher, 0.955
- C30U A43U U54A — lower, 0.541
- C31G G51A A57G G68C — lower, ≤ 0.5
- C30U G39C — lower, 0.682
- C30U G50C — lower, 0.69
- C31G C34U A40C G50A C55G C62A — lower, ≤ 0.5
- C30U C31U A40C A65C — lower, ≤ 0.5
- C30U G38C C55G C61U — lower, ≤ 0.5
- C30U U53G A69U — lower, ≤ 0.5
- C31G G51A C55G G68C — lower, 0.56
- C31G C49G — lower, 0.753
- C30U U59G — higher, 0.898
- C30U U53A — lower, 0.672
- C30U U53G — lower, 0.618
- C31A U47C C61A — lower, ≤ 0.5
- C31A A37C G58C — lower, 0.521
- C31A U54C U64A — lower, ≤ 0.5
- C31A C34G — lower, ≤ 0.5
- C31A C34U — lower, 0.555
- C30U G38A G68C — lower, 0.574
- C30U C31U A70C — lower, 0.784
- C30U G56A A69C — lower, 0.566
- C31G A37G G38C A43G G58C — lower, ≤ 0.5
- C30U C46U A65C — lower, 0.658
- C31G A40G C49U G50C A70C — lower, ≤ 0.5
- C30G U59G C66A — lower, ≤ 0.5
- C30U C34G A40C C49G G68C — lower, ≤ 0.5
- C30G U35C C62U — lower, 0.551
- C31A A43C A45C — lower, ≤ 0.5
- C31A A40U C46A — lower, 0.555
- C31G G51A — lower, 0.749
- C31G C49U U54G — lower, ≤ 0.5
- C30U G50A C61G — lower, ≤ 0.5
- C31A C49G G56C A70U — lower, ≤ 0.5
- C30U C46G G52A — lower, 0.6
- C30U C34G U53C A69C — lower, ≤ 0.5
- C30U C34G G38C A65C — lower, 0.537
- C30U A45C G48A G58A G67U — lower, ≤ 0.5
- C30G U35A C62U — lower, ≤ 0.5
- C30U C46U A70G — lower, 0.601
- C31G A45G U54C G56U — lower, ≤ 0.5
- C31G G38A C61A G63A A65G — lower, ≤ 0.5
- C30U U47C C66U — lower, 0.577
- C30G U35A C61U C66G A69U — lower, 0.633
- C30U G38C A57G — lower, ≤ 0.5
- C31G C33G G63A — lower, ≤ 0.5
- C31A U35A A36U U47C C66U — lower, ≤ 0.5
- C31G A37C A70C — lower, ≤ 0.5
- C31G G63A C66U — lower, 0.64
- C30U C33A G39A — lower, ≤ 0.5
- C31A G38C A43C C46G — lower, 0.672
- C31A G63C G67C — lower, ≤ 0.5
- C30G U32A C66U — lower, ≤ 0.5
- C30U C66G A70G — lower, ≤ 0.5
- C30U A43C U47G U54G — higher, 0.85
- C30U A45C G52C — lower, 0.568
- C30U G51C G58C — lower, ≤ 0.5
- C31G G41A G63U — lower, 0.609
- C30G U32A A40U A42C A65C — lower, ≤ 0.5
- C31G C34U A40C — lower, 0.526
- C31G C33U U59G C66U G68A — lower, 0.543
- C30U G52A — lower, 0.785
- C31A G50C — lower, 0.566
- C31A A45U — higher, 1.02
- C31G C46U — higher, 0.998
- C30U A37G A42G C60G — lower, 0.516
- C30U C31G A36C — lower, ≤ 0.5
- C31A G39A G48A C61U A65C — lower, 0.5
- C30U A42U A43C A70C — lower, ≤ 0.5
- C30U A65U C66G — lower, ≤ 0.5
- C31G A65G — higher, 0.867
- C31G A65C — lower, 0.691
- C31G A37U — lower, 0.728
- C30U C61G — lower, 0.671
- C30U C61U — higher, 0.826

— the RNAGym collection of RNA variant scans (doi:10.1126/science.aae0568)
